Screening data: PubChem BioAssay, several laboratories
Hits are enriched below; roughly 3.2% of the tested compounds scored in any of these assays.
MEKK2 mut-MEK5: MEK5 binding signal on mutant MEKK2 PB1, primary screen, biochemical, multiplex bead flow cytometry, Alexa488-MEK5; AID 1530, 2009; percent response, % at 10 µM; 290,000 compounds, 0.35% hits; Alexa488-MEK5 binding to MEKK2 mutant; in the data active means percent response above about 24%, passing the limit was not always enough
Apaf1 inhib: inhibitors of human Apaf-1 apoptosome, primary screen, biochemical, DEVD-Rh110 fluorescence, uHTS | reconstituted apoptosome caspase-3 activity | Apoptotic protease-activating factor 1 (Homo sapiens), O14727 | 330,000 compounds, 0.71% hits | inhibition, % at 20 µM | AID 489030, 2010; active means inhibition of at least 40% at 20 µM;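 further: plate controls were DMSO wells for no effect and DEVD-CHO caspase inhibitor wells for full effect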
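Material: reconstituted apoptosome with Apaf-1, cytochrome c, caspase-9, procaspase-3, dATP / Buffer or medium: pH 7.5 Hepes buffer with CHAPS, BSA, DTT / Also added: cytochrome c with DEVD-Rh110 / Schedule: compound with Apaf-1, dATP, procaspase-3 30 min, then 50 min reaction, room temperature / Technique: rhodamine 110 fluorescence at Ex 480/Em 540 nm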
MEKK3 PB1 HTS: modulators of MEKK3-MEK5 PB1 binding, primary screen, biochemical, wildtype MEKK3, multiplex bead flow cytometry, Alexa488-MEK5 | bead-based flow cytometry, Alexa488-MEK5 binding to MEKK3; actives lie on both sides; 0 = blocked by unlabeled MEK5, 100 = vehicle | binding response (% of control), % at 10 µM | 290,000 compounds, 1.4% hits;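 active means binding response more than 3 SD above or below the average of its plate-row segment, actives on both sides; inconclusive means wells at one plate position flagged as instrument error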;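 further: Alexa488 bead fluorescence after subtracting the streptavidin-only scavenger bead signal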
UBC13 polyUb: UBC13 polyubiquitin chain formation inhibitors, primary screen, biochemical, TR-FRET, uHTS; inhibition, % at 20 µM; 330,000 compounds, 0.47% hits; AID 485273, 2010; in the data active means inhibition above about 45%, passing the limit was not always enough; inconclusive means no clear call, values can overlap the other calls
Target sequence (P61088 whole entry, looked up): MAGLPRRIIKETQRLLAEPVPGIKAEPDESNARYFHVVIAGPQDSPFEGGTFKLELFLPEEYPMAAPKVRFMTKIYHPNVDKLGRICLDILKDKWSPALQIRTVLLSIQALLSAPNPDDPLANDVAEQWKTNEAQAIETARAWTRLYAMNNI
DSG3 Ab inh: inhibitors of pemphigus antibody binding to DSG3, primary screen, biochemical, bead-based, flow cytometry, scFv-GFP | Desmoglein-3 (Homo sapiens), P32926 | DSG3-coupled beads, scFv-anti-DSG3-GFP binding; hits give low values | binding (percent of control), % at 10 µM | 310,000 compounds, 0.48% hits;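 active means binding more than 3 SD below its plate's average and above zero; inconclusive means below that plate limit but binding exactly zero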;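 further: hits lower antibody fragment binding to DSG3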
MEKK2 WT-MEK5: modulators of MEK5 binding to wildtype MEKK2, primary screen, biochemical, multiplex bead flow cytometry, Alexa488-MEK5; binding response (% of control), % at 10 µM; Alexa488-MEK5 binding to MEKK2 WT; actives lie on both sides; 290,000 compounds, 1.1% hits; Mitogen-activated protein kinase kinase kinase 2 (Homo sapiens), Q9Y2U5; in the data active means binding response below about 67% or above about 130%; inconclusive means no clear call, values can overlap the other calls; inactive means in between
* marks the source's active call; other numbers are inactive results; u = inconclusive; x = not tested or not shown; [ ] = another dose, or the depositor's remark.

SMILES	MEKK2 mut-MEK5	Apaf1 inhib	MEKK3 PB1 HTS	UBC13 polyUb	DSG3 Ab inh	MEKK2 WT-MEK5
COc1ccc(Cl)cc1NC(=O)C(C)OC(=O)C1=NNC(=O)CC1 (stereo not drawn)	x	-9	x	7	x	x
Cc1ccc(S(=O)(=O)NN2CCCCCC2)cc1	x	x	x	x	101	x
O=C(CCCCCCN1C(=O)c2ccccc2C1=O)NC1CCCCC1	2	-2	99	15	-5.7*	97
O=C(NCCCc1ccccc1)c1cc(COc2ccc(F)cc2Cl)on1	6	19	104	5	35*	104
COc1ccc(NC(=O)c2ccc3c(c2)C(=O)N(Cc2ccncc2)C3=O)cc1S(N)(=O)=O	x	-13	x	11	69*	x
CCOC(=O)Nc1sc(NS(=O)(=O)c2ccc(C)cc2)nc1C	2	-20	104	-3	73*	100
O=C(Cn1ncc(Cl)c(Cl)c1=O)NC(=O)NC1CCCCC1	x	35	x	-18	85	x
CCc1nccn1CCC(=O)NC1CCCc2c1cnn2-c1ccc(F)cc1F (stereo not drawn)	-22	-14	71*[inhibitor]	-1	114	66*[inhibitor]
COc1nc(=O)n(C2C=CC(=O)O2)cc1F (stereo not drawn)	x	x	x	x	105	x
CCN1CCN(C(=O)c2ccc(CS(=O)Cc3ccc(C)cc3)o2)CC1 (stereo not drawn)	1	-9	102	-7	74*	102
COc1ccc(NC(=O)CN(C)C(=O)c2cc3c(s2)CCC3)cc1	x	-4	x	10	93*	x
CCN(CC)S(=O)(=O)c1cc(NC(=O)c2n[nH]c(=O)c3ccccc23)ccc1C	4	12	99	-6	96	-3.0*
Cc1cccc(OC(=O)NCCOC(=O)N(O)c2ccc(Cl)cc2)c1	13	7	104	-1	-26*	125
CC(C)C(=O)NC(NC(=O)C(C)C)c1ccc([N+](=O)[O-])cc1	3	-5	100	-1	100	-1.0*
O=[N+]([O-])c1ccc2cn[nH]c2c1	2	2	88	0	43*	97
O=c1c(-c2ccc(Br)cc2)coc2c(CN3CCCCC3)c(O)ccc12	2	6	100	15	99	103
O=C1COc2ccc(C(=O)COC(=O)CCSc3ccccc3)cc2N1	-2	2	75	-5	73*	85
Cn1c(=O)c2c(-c3ccccc3)n(-c3ccccc3S)cc2n(C)c1=O	x	x	x	x	102	x
O=C(O)c1ccc(-n2ncc3c2/C(=C\c2cccc([N+](=O)[O-])c2)CC3)cc1	x	x	x	x	34*	x
CSc1ccc(NC(=O)NN(c2ccccc2)C2CCS(=O)(=O)C2)cc1 (stereo not drawn)	x	x	x	x	102	x
COc1ccc(OCC(=O)Nc2cc(S(=O)(=O)N3CCCC3)ccc2Cl)cc1	x	5	x	5	94	x
CN(C)CCCN(C(=O)c1ccc(S(=O)(=O)N2CCc3ccccc3C2)cc1)c1nc2c(F)cccc2s1	45*	32	109	29	119	208*
CCc1ccc(/C(C)=N/NC(=O)CNC(=O)/C=C/c2ccco2)cc1	x	7	x	20	64*	x
COc1ccc(C(=O)Nn2c(SCC(=O)c3ccccc3)nc3ccccc3c2=O)cc1	x	14	x	83*	x	x
COc1cccc(NC(=O)c2cccc(Cl)c2)c1	x	-7	x	5	102	x
SMILES	MEKK2 mut-MEK5	Apaf1 inhib	MEKK3 PB1 HTS	UBC13 polyUb	DSG3 Ab inh	MEKK2 WT-MEK5
COC(=O)CCC(=O)OC1(C)C(=O)C2=CN(c3ccc(OC)cc3)C(c3ccc(OC)cc3)=CC2=C(Br)C1=O (stereo not drawn)	-1	27	87	-94	88	-6.0*
CN(C)c1nc(N)ncc1-c1ccc(Oc2ccccc2)cc1	3	6	101	32	79*	104
COc1cc(/C=C2\SC(=S)N(NC(=O)c3ccncc3)C2=O)ccc1O	16	1	93	-86	99	-3.0*
COC(=O)CCC(=O)OC1(C)C(=O)C=C2C=C(c3ccsc3)OC=C2C1=O (stereo not drawn)	-1	27	94	-73	43*	89
Cn1cc(CN2CCCC(C(=O)Nc3cccc(-c4cc5ccccc5[nH]4)c3)C2)cn1 (stereo not drawn)	30*	13	110	26	x	175*
Cc1cccc(Nc2cc(=O)n(C)c(=O)n2C)c1	x	x	x	x	93	x
CCn1nc(C(=O)Nc2nc3ccc(C)cc3s2)c2ccccc2c1=O	4	2	101	12	104	111
O=C(Nc1ccccc1C(=O)NC1CC1)c1ccc([N+](=O)[O-])o1	x	-3	x	-10	97	x
CC(C)n1cc(CN2CCCC(C(=O)Nc3cccc(-c4cc5ccccc5[nH]4)c3)C2)cn1 (stereo not drawn)	22	29	104	32	101	180*
CCCOc1cccc(C(=O)NCCNC(=O)c2ccc(C)nc2)c1	5	-2	98	0	99	100
CC1=CC(C)C(=O)N(C)C(C)=C1 (stereo not drawn)	x	x	x	x	106	x
CCOc1ncccc1C(=O)NNC(=O)CSc1ccc(Cl)cc1	x	-1	x	4	96	x
NC(=S)NN=C1c2ccccc2-c2ccccc21	6	6	107	23	90	108
COc1cc2[nH]c(C(=O)NN)c(N)c2cc1OC	2	48*	94	35	x	92
CCN(CC)c1ccc(/C=C2/C(=O)N(c3ccc([N+](=O)[O-])cc3)N=C2N2CCOCC2)cc1	x	56*	x	-96	x	x
COc1cccc(-c2nc(NCc3ccco3)c3ccccc3n2)c1O	1	-1	94	1	64*	96
Cc1cc(C(=O)NC2CCCN(Cc3ccc(Cl)cc3)C2)c(C)o1 (stereo not drawn)	5	0	98	0	108	111
COc1ccc(NC(=O)c2ccc3c(c2)S(=O)(=O)c2ccccc2C3=O)cc1	3	3	102	-7	83*	106
COc1ccc(-c2noc(CN(C)C(=O)c3ccoc3C)n2)cc1	2	13	99	0	103	102
